High-throughput results as filed in PubChem.
Most compounds without a hit are left out; they make up all but 4.5% or so of the library.
OX1R antag-1: antagonists of human orexin 1 receptor (OX1R); O43613; inhibition, % at 6.6 µM; actives 1.8% (n = 330,000); OX1R-expressing cells, FRET antagonist read-out; in the data active means inhibition mostly above about 38%, no sharp cut-off; inactive means mostly below about 40%;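 further: 0% = agonist challenge alone and 100% = reference antagonist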
Target sequence (O43613 whole entry, looked up): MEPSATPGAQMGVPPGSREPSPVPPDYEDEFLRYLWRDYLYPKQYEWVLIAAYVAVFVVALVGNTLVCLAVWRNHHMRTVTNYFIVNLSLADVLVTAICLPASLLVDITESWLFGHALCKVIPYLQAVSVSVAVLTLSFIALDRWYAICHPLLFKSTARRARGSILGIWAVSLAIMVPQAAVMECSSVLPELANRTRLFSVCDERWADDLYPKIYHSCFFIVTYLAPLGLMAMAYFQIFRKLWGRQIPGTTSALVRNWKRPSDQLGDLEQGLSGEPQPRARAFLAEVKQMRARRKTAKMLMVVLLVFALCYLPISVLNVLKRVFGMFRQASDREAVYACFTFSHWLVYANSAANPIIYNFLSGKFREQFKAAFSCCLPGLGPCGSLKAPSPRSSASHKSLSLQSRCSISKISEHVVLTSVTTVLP
TAAR1 agonist: agonists of human TAAR1 | Q96RJ0 | activation, % at 3 µM | CHO RD-HGA16 TAAR1, Fluo-8 calcium fluorescence; vehicle wells 0%, saturating PEA agonist 100% | actives 0.99% (n = 360,000) | AID 624467;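 active means activation above the mean activation of all test compounds in the run plus 3 SD, cut at about 38% in these data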
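System: CHO RD-HGA16 cells carrying human TAAR1 plus Gα16; Incubation: 17-24 h seeding, 75 min 37 °C dye, 30 min RT; Measured by: Fluo-8 fluorescence, 5 s baseline then 140 s kinetic read; Control set: DMSO and PEA EC100; Replication: single well for each compound.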
CHO parental Ca: signal in parental CHO cells, OX1R antagonist counter-screen | inhibition, % at 5.6 µM | parental CHO-K1, ATP-induced calcium, Fluo-8 fluorescence | actives 0.63% (n = 330,000) | AID 463079;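 active means inhibition above that plate's mean sample inhibition plus 3 SD, cut at about 26% in these data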;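 further: 0% = ATP-challenged DMSO wells and 100% = DMSO wells without ATP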
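Material – parental CHO cells · Reagent – ATP stimulus · Compound – single nominal dose of 5.6 µM per compound · Detection – Fluo-8 fluorescence · Read-out basis – percent inhibition of calcium signal · Controls – ATP-challenged DMSO wells low, unchallenged DMSO wells high · Repeats – no replicates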
GPR7 antagonist: blocks human GPR7 receptor signaling; GPR7-expressing cells, fluorescence antagonist assay; inhibition, % at 4.4 µM; actives 1.1% (n = 290,000); in the data active means inhibition above about 16%, passing the limit was not always enough;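 further: cells stimulated with the agonist NPW; 0% = agonist with vehicle and 100% = vehicle without agonist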
Target sequence (P48145 whole entry, looked up): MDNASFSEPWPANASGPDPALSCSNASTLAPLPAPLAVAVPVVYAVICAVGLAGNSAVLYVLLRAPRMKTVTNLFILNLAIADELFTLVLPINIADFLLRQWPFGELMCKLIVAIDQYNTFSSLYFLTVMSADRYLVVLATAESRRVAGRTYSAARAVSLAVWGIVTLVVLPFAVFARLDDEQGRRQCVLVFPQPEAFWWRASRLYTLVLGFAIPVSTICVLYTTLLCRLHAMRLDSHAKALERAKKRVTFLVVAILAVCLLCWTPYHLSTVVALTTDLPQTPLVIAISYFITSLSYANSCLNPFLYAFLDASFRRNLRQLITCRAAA
OX1R antag-2: human HCRTR1 antagonism; actives 0.43% (n = 330,000); inhibition, % at 5 µM; O43613; CHO/OX1R cells, Fluo-8 calcium fluorescence, orexin A;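 active means inhibition above its plate's threshold, mean inhibition of all tested compounds on the plate plus 3 SD, cut at about 37% in these data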;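 further: 0% = orexin A challenge wells and 100% = SB-334867-A antagonist wells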
TAAR1 antagonist: human TAAR1 antagonism. Q96RJ0. CHO RD-HGA16 TAAR1, Fluo-8 calcium fluorescence, antagonist. inhibition, % at 3 µM. actives 1.5% (n = 360,000). AID 624466;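 active means inhibition above a per-plate cutoff, the mean inhibition of test compounds on that plate plus 3 SD, cut at about 49% in these data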;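 further: 0% = DMSO plus EC80 beta-PEA response and 100% = DMSO alone without agonist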
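Material: RD-HGA16 CHO cells with stable hTAAR1 and Gα16; Dosing: single nominal final test compound concentration of 3 µM; Schedule: seeding 17-24 h prior, 75-min 37 °C, 30-min RT dye loading; Detection: kinetic Fluo-8 calcium fluorescence measurement; Measure: % inhibition from peak post-agonist over basal fluorescence ratio; Benchmarks: vehicle and agonist controls.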
TAAR1 ag confirm: confirmation of human TAAR1 agonists; shares compounds with TAAR1 agonist; CHO RD-HGA16 TAAR1, Fluo-8 calcium fluorescence; scaled: DMSO 0%, maximal phenethylamine 100%; activation, % at 3 µM; actives 82% (n = 2,400);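 active means activation above a cutoff set at the run's mean compound activation plus 3 SD, cut at about 39% in these data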
Ga16 ag counter: nonselective agonist in parental cells, TAAR1 agonist counter-screen; shares compounds with TAAR1 agonist; CHO-Ga16 parental, Fluo-8 calcium fluorescence; normalized to maximal ATP response, DMSO zero; activation, % at 3 µM; actives 50% (n = 2,400); AID 651787;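 active means activation above the run cutoff, the mean activation over all tested wells plus 3 SD, cut at about 12% in these data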;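 further: 0% = DMSO wells and 100% = maximal ATP response on the peak over basal ratio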
TAAR1 desensitize: TAAR1 response desensitization, agonist counter-screen | shares compounds with TAAR1 agonist | CHO RD-HGA16 hTAAR1, Fluo-8 calcium, beta-PEA response inhibition | inhibition, % at 3 µM | actives 46% (n = 2,400) | AID 651951;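 active means inhibition above the run cutoff, the mean inhibition of all test compounds plus 3 SD, cut at about 49% in these data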;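 further: beta-PEA stimulus applied at its EC80; loss of beta-PEA calcium signal after compound pretreatment read as receptor desensitization; 0% = DMSO with beta-PEA at EC80 and 100% = DMSO alone without agonist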
Ga16 nonsel ant: counter-screen for TAAR1 agonists: nonselective Ga16 antagonists; shares compounds with TAAR1 agonist; CHO-Ga16 ATP-induced calcium, Fluo-8 fluorescence; inhibition, % at 3 µM; actives 39% (n = 2,400); AID 651952;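 active means inhibition above the plate's mean compound inhibition plus 3 SD, computed per plate, cut at about 22% in these data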;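 further: 0% = EC80 ATP with DMSO and 100% = DMSO wells without ATP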
* = called active by the depositor; x = no result shown.

SMILES	OX1R antag-1	TAAR1 agonist	CHO parental Ca	GPR7 antagonist	OX1R antag-2	TAAR1 antagonist	TAAR1 ag confirm	Ga16 ag counter	TAAR1 desensitize	Ga16 nonsel ant
O=C(c1sc(N2CCOCC2)nc1-c1ccccc1)N1CCCCC1	26	-1	-19	11	-17	-5	x	x	x	x
COc1ccccc1CCNC(C)CCc1ccc(O)cc1 (stereo not drawn)	14	8	-13	-9	-12	-11	x	x	x	x
COC(=O)C1=C(C)N(Cc2cccc(C(F)(F)F)c2)C(=NCc2ccc(C(F)(F)F)cc2)NC1c1ccccc1 (stereo not drawn)	x	10	x	x	x	19	x	x	x	x
CCOC(=O)N[C@H](C(=O)N1CCC[C@H]1C(=O)NCCc1ccccc1Cl)C1CCCCC1	x	61*	x	x	x	75*	86*	0	95*	-2
NC1=NC2(CCCCC2)N=C(Nc2ccc(Br)cc2)N1	7	44*	2	-8	-15	18	69*	9	41	0
COc1ccccc1CNC(=O)COC(=O)c1ccccc1-c1ccccc1	14	0	-2	x	-18	6	x	x	x	x
Cc1cc(NC(=O)CCC(=O)N(CCC(C)C)C(C(=O)NC2CCCC2)c2ccccc2C)no1 (stereo not drawn)	36	5	-20	-1	-53	-5	x	x	x	x
O=[N+]([O-])c1ccc(N2CCN(S(=O)(=O)c3ccccc3)CC2)cc1	12	2	8	6	1	19	x	x	x	x
COc1ccc2cc(C(c3nnnn3C3CCCC3)N3CCc4ccccc4C3)c(=O)[nH]c2c1 (stereo not drawn)	11	46*	-12	-6	-23	-2	39*	3	3	13
CCOC(=O)N1CCN(C(=O)c2c[nH]c3ccc(S(=O)(=O)N(C)c4ccc(OCC)cc4)cc3c2=O)CC1	10	2	-1	-7	8	-12	x	x	x	x
Cc1cc(C(=O)CSc2nnnn2-c2ccccc2)c(C)n1CCc1ccccc1	14	58*	-13	0	-21	-3	99*	0	83*	11
Nc1nc(Nc2ccccc2)sc1C(=O)c1ccccc1	26	68*	-42	-10	-51	-33	50*	23*	6	-2
Fc1ccc(-[n+]2nc(Nc3ccccc3)sc2-c2c(Cl)cccc2Cl)cc1	30	74*	34	3	11	32	89*	35*	73*	29*
Cc1cc(OCC(=O)NNC(=S)NC(=O)c2ccc(Br)o2)ccc1Cl	x	121*	x	-4	x	66*	98*	73*	75*	56*
CC(=O)C1=C(O)C(=O)N(CCc2ccccc2)C1c1ccccc1[N+](=O)[O-] (stereo not drawn)	37	67*	5	-8	-7	43	62*	3	17	6
CCOC(=O)C1=CCN(S(=O)(=O)c2ccc(Br)cc2)C1c1cccc(Cl)c1 (stereo not drawn)	x	1	x	x	x	5	x	x	x	x
CCCCN(C)c1c(C)nc2ccc(C(=O)Nc3ccc(OC)c(OC)c3)cn12	x	63*	x	x	x	16	85*	48*	23	10
CCCCCCOc1ccc(/C(C)=N/NC2=NCCN2)cc1	11	63*	5	1	-1	21	48*	23*	37	24*
CC(C)(C)c1ccc(OCCCCCCN2CCNCC2)cc1	8	31	3	x	-12	-38	x	x	x	x
CCCCc1c(-c2ccc(OC)c(OC)c2)ncn1CCc1ccccc1OC	x	59*	x	x	x	58*	64*	7	68*	42*
CC(=O)Nc1ccc(N2C(=O)c3cccc4c(O)ccc(c34)C2=O)cc1	16	174*	58*	25	61*	42	63*	65*	31	39*
COc1ccc(NC(=O)c2ccc(C(=O)c3ccccc3)o2)cc1	23	67*	-4	2	5	57*	6	8	23	15
NC(=O)Cn1c(=O)n(CCC(=O)Nc2ccc(F)cc2)c(=O)c2sccc21	11	4	5	-13	-10	2	x	x	x	x
Cc1ccc(/C=C2\SC(=S)N(CCC(=O)NNC(=O)c3cccnc3)C2=O)cc1	28	12	-7	-7	-7	34	x	x	x	x
Cc1ccc(Nc2nc(N)nc(N)c2N=O)cc1Cl	x	75*	x	x	x	-1	109*	29*	37	1
SMILES	OX1R antag-1	TAAR1 agonist	CHO parental Ca	GPR7 antagonist	OX1R antag-2	TAAR1 antagonist	TAAR1 ag confirm	Ga16 ag counter	TAAR1 desensitize	Ga16 nonsel ant
NC(c1csc(Nc2ccc(C(F)(F)F)cn2)n1)C1CCCCC1 (stereo not drawn)	x	76*	x	x	x	20	75*	43*	60*	55*
Cc1ccc(NCc2ccc(C)s2)cc1	-4	x	-12	-13	-23	x	x	x	x	x
COCCCNCCCCOc1c(Cl)cc(C)cc1Br	2	59*	-9	-4	-29	32	92*	22*	77*	8
O=S(=O)(Cc1ccccc1)NCCc1cccc(Cl)c1	x	44*	x	1	x	-6	77*	1	36	1
O=c1cnnc(Nc2ccc(F)cc2)[nH]1	17	46*	18	-18	-13	25	57*	2	3	4
O=C(c1nc2ccccn2c1CNCC1OCCc2ccccc21)N1CCOCC1 (stereo not drawn)	12	x	-24	-12	-28	x	x	3	x	13
Cc1ccccc1C1CC(c2ccccc2)Nc2ncnn21 (stereo not drawn)	2	3	-17	6	-19	0	x	x	x	x
O=C(NCCN1CCN(S(=O)(=O)c2ccc([N+](=O)[O-])cc2)CC1)C(=O)Nc1ccccc1	19	1	-7	6	-11	-7	x	x	x	x
CNc1nc(N)c([N+](=O)[O-])c(NC2CCCCC2)n1	x	60*	x	-25	x	-22	90*	42*	-2	-17
O=C(NCCNC(=O)c1ccc(-c2ccc(Cl)c(Cl)c2)o1)c1cnccn1	20	63*	-16	-1	-12	82*	57*	40*	72*	51*
COc1cccc(-c2nc(-c3ccc(NC(=O)c4ccncc4)cc3)no2)c1	24	10	7	0	1	37	x	x	x	x
OC(c1ccccc1)(c1ccccc1)C1CCN(CCCOc2cccc(Cl)c2)CC1	x	39*	x	x	x	50*	42*	27*	48	49*
